Tb MetRS inh – T. brucei MetRS inhibitors, primary screen, biochemical, luminescence; methionyl-tRNA synthetase (Trypanosoma brucei brucei); 0.4% of 360,000 active; purified T. brucei MetRS, ATP depletion, Kinase-Glo luminescence; AID 624268, 2012; inhibition, % at 11.9 µM;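 active = inhibition above a per-plate cutoff of the control wells' mean inhibition plus 3 SD, cut at about 5.5% in these data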
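Test system – parasite MetRS enzyme · Reagent – substrates ATP, L-methionine and bulk Escherichia coli tRNA · Doses – 11.9 µM compound single dose, 0.9% DMSO · Times – 15 min enzyme-compound preincubation, 2 h reaction, 10 min detection, 25 °C · Signal – Kinase-Glo luminescence, ATP depletion format · Controls – DMSO-only wells as low control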
CDK5 p35 inh – inhibitors of human CDK5/p35 kinase, primary screen, biochemical, single concentration; 0.01% of 330,000 active; Recombinant CDK5/p35, ADP-Glo luminescence, 60 min; inhibition, % at 10 µM;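 active = highest replicate inhibition of at least 50% and at least 75% of replicates reaching 50%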
Target sequence (Q00535 whole entry, looked up): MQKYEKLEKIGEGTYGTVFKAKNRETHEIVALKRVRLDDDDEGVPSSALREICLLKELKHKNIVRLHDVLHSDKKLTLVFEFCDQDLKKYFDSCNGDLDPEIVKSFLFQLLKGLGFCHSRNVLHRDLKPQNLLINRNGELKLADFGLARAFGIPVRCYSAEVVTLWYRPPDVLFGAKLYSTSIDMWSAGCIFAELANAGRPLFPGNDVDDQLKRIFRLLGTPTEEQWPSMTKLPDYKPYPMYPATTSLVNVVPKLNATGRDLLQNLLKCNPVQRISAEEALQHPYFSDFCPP
Target sequence (Q15078 whole entry, looked up): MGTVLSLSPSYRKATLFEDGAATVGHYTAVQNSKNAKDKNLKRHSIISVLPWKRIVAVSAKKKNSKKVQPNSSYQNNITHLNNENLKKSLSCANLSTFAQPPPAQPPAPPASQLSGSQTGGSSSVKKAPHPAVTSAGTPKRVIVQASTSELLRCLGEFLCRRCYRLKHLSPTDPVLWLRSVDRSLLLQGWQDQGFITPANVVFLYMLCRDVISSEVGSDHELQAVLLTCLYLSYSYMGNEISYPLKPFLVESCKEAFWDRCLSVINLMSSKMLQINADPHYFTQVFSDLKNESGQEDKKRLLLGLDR
CAL PDZ FP-1 – CAL PDZ peptide-binding inhibitors, primary screen, biochemical, fluorescence polarization, Cer-tagged CAL PDZ, HTS; Golgi-associated PDZ and coiled-coil motif-containing protein (Homo sapiens), Q9HD26; purified CAL PDZ, TMR-peptide fluorescence polarization, 1 h; inhibition, % at 20 µM; 0.02% of 330,000 active;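 active = highest replicate inhibition of at least 40%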
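material = purified tagged CAL PDZ domain construct (CerCALP) | buffer or medium = sodium phosphate/NaCl buffer pH 7.4 with TCEP, IgG, Thesit | reagent = TMR-labelled reporter peptide T*-PRC34 bound in PDZ groove | incubation = 1 h room-temperature incubation prior to read | measured by = fluorescence polarization (mP) | evaluation = percent inhibition from loss of millipolarization | control set = unlabelled peptide and DMSO controls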
DYRK1A inh – rat Dyrk1A kinase inhibitors, primary screen, biochemical, single point, plate reader; Dual specificity tyrosine-phosphorylation-regulated kinase 1A (Rattus norvegicus), Q63470; ADP-Glo luminescence, NFATc1 peptide; inhibition, % at 12.5 µM; 0.43% of 310,000 active; AID 504441, 2011; in the data active = inhibition above about 50%
PvdQ acylase – P. aeruginosa PvdQ acylase inhibitors, primary screen, biochemical, fluorescence, plate reader and imaging, single point; purified PvdQ acylase; 0.063% of 340,000 active; inhibition, % at 10 µM; PvdQ acylase [Pseudomonas aeruginosa LESB58]; in the data active = inhibition above about 30%, passing the limit was not always enough
CAL PDZ FP-2 – untagged CAL PDZ binding inhibitors, primary screen, biochemical, fluorescence polarization, HTS; Golgi-associated PDZ and coiled-coil motif-containing protein (Homo sapiens), Q9HD26; purified CAL PDZ, TMR-peptide fluorescence polarization, 1 h; inhibition, % at 24.9 µM; 0.92% of 300,000 active; AID 602252, 2012;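 active = mean inhibition of at least 30% with at least half of replicates also reaching 30%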
Hits are given with their value; - = inactive; . = not tested or not shown. Sampled rows, rich in hits. Any-hit rate of the full collection: about 1.4%.

SMILES	Tb MetRS inh	CDK5 p35 inh	CAL PDZ FP-1	DYRK1A inh	PvdQ acylase	CAL PDZ FP-2
Cc1cccnc1NC(=O)CNC(=O)C1CCCCC1	-	-	-	-	-	36
CCOc1cc(N2CCOCC2)c(OCC)cc1NC(=O)CN1CCCC1	-	-	-	-	-	94
COc1cccc(N2CCN(CC(=O)NCc3ccccc3)CC2)c1	-	-	-	-	-	50
CCC(=O)N1CCc2cc(OC)c(OC)cc2C1COc1ccc(C(=O)OC)cc1 (stereo unspecified)	-	-	-	-	-	-
Cc1ccc(NC(=O)CCC(=O)N/N=C/c2ccccc2O)cc1	-	-	-	-	-	-
CC1(C(=O)NC2CCc3ccccc32)CCN1CCc1ccccc1 (stereo unspecified)	-	.	.	.	.	.
COc1cccc(NC(=O)Nc2nc(SC)ns2)c1	-	-	-	-	-	-
COc1cc(-c2nnc(-c3cc(OC)c(OC)c(OC)c3)o2)cc(OC)c1OC	-	-	-	-	-	44.3
CN1CCC(C2(O)c3ccccc3CSc3sccc32)CC1 (stereo unspecified)	-	-	.	-	-	110
Cc1ccc(N2C(=O)C3C(C2=O)C(C(=O)c2ccc(Cl)cc2)N2CCCC32)cc1 (stereo unspecified)	-	-	-	-	-	42
Cc1ccc(S(=O)(=O)N=Nc2c(O)[nH]c3ccccc23)cc1	-	-	-	-	-	32
O=C(NNC(=O)C1CCCCC1)c1ccc(Br)cc1	-	-	-	-	-	-
CC1(C(=O)NCc2ccco2)Cc2c(-c3cccc(C(N)=O)c3)ccnc2O1 (stereo unspecified)	-	.	.	.	.	.
Cc1ccc(N2C(=O)CC(Sc3nccc(C)n3)C2=O)cc1 (stereo unspecified)	-	-	.	-	-	.
CC1(C)Cc2c(sc3c2c(=N)n(Cc2ccco2)c(=O)n3Cc2ccc(F)cc2)CO1	-	-	-	-	-	-
O=C(Oc1coc(CSc2ncccn2)cc1=O)c1ccccc1[N+](=O)[O-]	-	-	-	.	-	82
Cc1ccc2cc(C(c3nnnn3Cc3ccccc3)N3CCc4ccccc43)c(=O)[nH]c2c1C (stereo unspecified)	-	-	-	.	-	81
Cc1cn(S(=O)(=O)c2ccc(Cl)cc2)c(C)n1	-	-	-	-	-	78.0
COc1ccc(NS(=O)(=O)c2cc(NC(=O)c3cnccn3)ccc2OC)cc1Br	-	-	-	.	-	71
Clc1cccc(Cl)c1/C=N/Nc1c(Cl)cncc1Cl	-	-	-	-	-	-
CCc1ccccc1N1C(=O)CC(Sc2nccc(C)n2)C1=O (stereo unspecified)	-	-	.	-	-	99.7
Cc1ccc([C@H]2N[C@]3(CCCN(Cc4ccc(Br)cc4)C3=O)[C@H]3C(=O)N(C)C(=O)[C@@H]23)cc1	-	.	.	.	.	.
CCCCCCCCCC(=O)N/N=C/c1ccc(C)s1	-	-	-	-	-	49
O=C(COC(=O)CCSc1ccccc1)Nc1cc(F)ccc1F	-	-	-	-	-	46
CNC(=O)c1cccc(NC(=O)CCCNC(=O)c2ccc(Cl)cc2)c1	-	-	-	-	-	66
SMILES	Tb MetRS inh	CDK5 p35 inh	CAL PDZ FP-1	DYRK1A inh	PvdQ acylase	CAL PDZ FP-2
CCCn1nnc(NC(=O)c2ccc3c(c2)OCO3)n1	-	-	-	-	-	103
CC1Cc2ccccc2N1S(=O)(=O)c1cccc(C(=O)Nc2cccnc2)c1 (stereo unspecified)	-	-	.	-	-	34
CCc1nc2ccc(C(=O)Nc3cc(-c4ccccc4)ccc3OC)cn2c1N(C)C(=O)c1cccc(OC)c1	-	.	.	.	.	.
CCOC(=O)C1(Cc2ccc(Cl)cc2)CCN(C(=O)CCc2cnccn2)CC1	-	-	-	-	-	-
O=C(Nc1cccnc1)c1cccc(S(=O)(=O)N2CCc3ccccc32)c1	-	-	-	-	-	73
COc1ccc2c(c1OC)C(=O)OC2C1c2c(cc3c(c2OC)OCO3)CCN1C (stereo unspecified)	-	-	-	-	-	-
S=C(NCCCCN(Cc1ccc(Cl)cc1)c1ccc(Br)cn1)NCCCc1cnc[nH]1	-	.	.	.	.	.
CCN(CC)c1ncnc2c1[nH]c1ccccc12	-	-	.	-	-	-
CCOc1ccc(CCN2C(=S)N([C@@H](Cc3ccc(O)cc3)CN3CCC[C@@H]3CN3C(=S)NC[C@@H]3CC(C)C)C[C@@H]2Cc2ccc(O)cc2)cc1	-	.	.	.	.	.
